The results in this text go back to ChEMBL document CHEMBL4765399, “Design, synthesis, and biological evaluation of 5-((8-methoxy-2-methylquinolin-4-yl)amino)-1H-indole-2-carbohydrazide derivatives as novel Nur77 modulators” (Eur J Med Chem, 2020).

Test [1] deals with QGY-7703. Description: Antiproliferative activity against human QGY-7703 cells assessed as reduction in cell viability incubated for 48 hrs by MTT assay. It counts as functional, cell-based. Particulars: QGY-7703, 48 h. Put shortly:
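MTT assay after 48 h exposure at six concentrations, range chosen by cytotoxicity. Inhibition = (ODcontrol − ODtest)/ODcontrol × 100%; IC50 is the concentration halving OD versus untreated cells. Means ± SD of three independent determinations. HepG2 and SMMC-7721 grown in DMEM, QGY-7703 and LO2 in RPMI 1640, with 10% FBS at 37 °C.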
For orientation: Tetrazolium dyes change colour on reduction, which living cells bring about.

The subject of test [2] is HepG2. Put plainly: Upregulation of Nur77 expression in human HepG2 cells incubated for 6 hrs by Western blot analysis. It counts as functional, cell-based. The following applies: dose 0.5-2 µM. In short, it runs like this:
(§1)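 HepG2, QGY-7703 and SMMC-7721 cells treated with the indicated concentrations for 6 h. HepG2 also given 2.0 µM over a time course. Lysis in RIPA with protease and phosphatase inhibitors; 40-80 µg protein by SDS-PAGE, nitrocellulose transfer. Membranes blocked with 5% milk, primary antibody overnight, HRP secondary, chemiluminescence. GAPDH as loading control.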
For orientation: In western blotting, separated proteins are transferred to a membrane and probed.

Test [3] concerns HepG2. Put plainly: Upregulation of Nur77 expression in human HepG2 cells at 2 uM incubated for 6 hrs by Western blot analysis. It counts as functional, cell-based. Put shortly: as §1
In test [4] the target is T1, Nuclear receptor subfamily 4immunitygroup A member 1 (Homo sapiens, UniProt P22736). Put plainly: Modulation of Nur77 in human HepG2 cells assessed as induction of Nur77 translocation into cytoplasm from nucleus at 2 uM incubated for 6 hrs by DAPI staining based immunofluorescence assay. Type of test: cell-based. Particulars: filed as modulator. Put shortly: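 HepG2 exposed to 2.0 µM for set times, fixed (4% paraformaldehyde), permeabilised (0.1% Triton X-100), BSA-blocked, incubated 1 h with anti-Nur77 (1:500) then FITC or Cy3 anti-rabbit IgG; nuclei DAPI-stained; confocal imaging.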

In test [5] the target is T1, Nuclear receptor subfamily 4immunitygroup A member 1. Description: Modulation of Nur77 in human HepG2 cells assessed as induction of endoplasmic reticulum translocation at 2 uM incubated for 6 hrs by ER-tracker based confocal microscopy. Type of test: subcellular. The following applies: filed as modulator. In short, it runs like this: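 HepG2 exposed to 2.0 µM for 6 h, then co-stained with Nur77 antibody and ER tracker; confocal imaging.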

Test [6] concerns HepG2. Put plainly: Induction of morphological changes in human HepG2 cells assessed as vesicles accumulation at 1 to 2 uM incubated for 6 to 12 hrs by phase contrast microscopic analysis. It counts as functional, cell-based. Particulars: dose 1-2 µM, time 6-12 hrs. Put shortly:
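HepG2 cells given graded concentrations; morphology monitored at set time points by phase-contrast optical microscopy.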

For test [7], the system named is QGY-7703. Description: Induction of apoptosis in human QGY-7703 cells assessed as increase in cleaved PARP level at 0.5 to 2 uM incubated for 12 hrs by Western blot analysis. It counts as functional, cell-based. The following applies: dose 0.5-2 µM. Put shortly: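 QGY-7703 (RPMI 1640, 10% FBS) and SMMC-7721 (DMEM) cells at 37 °C, 5% CO2, treated with graded concentrations for 12 h. RIPA lysates (40-80 µg protein) run on SDS-PAGE, transferred to nitrocellulose, immunoblotted for cleaved PARP; chemiluminescence read-out.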

Test [8] relates to QGY-7703. Put plainly: Induction of autophagy in human QGY-7703 cells assessed as increase in LC3-II expression measured after 12 hrs by Western blot analysis. Type of test: functional, cell-based. The following applies: dose 0.5-2 µM. Put shortly: (§2)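 HepG2, QGY-7703 and SMMC-7721 treated with graded concentrations for 12 h. Lysed in RIPA with inhibitors; 40-80 µg protein separated by SDS-PAGE, blotted to nitrocellulose, blocked 1 h in 5% milk, primary antibodies overnight (LC3, Beclin1, Bip, CHOP, TRB3), HRP secondaries, chemiluminescence.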

Test [9] concerns HepG2. Put plainly: Induction of endoplasmic reticulum stress in human HepG2 cells assessed as increase in CHOP protein expression incubated for 12 hrs by Western blot analysis. It counts as functional, cell-based. Particulars: dose 0.5-2 µM. Put shortly:
as §2

In test [10] the test system is HepG2. Put plainly: Antitumor activity against human HepG2 cells xenografted in BALB/c mouse assessed as induction of autophagy by measuring increase in LC3-II level in tumor tissue at 10 to 20 mg/kg/day, ip administered for 15 days by immunohistochemical analysis. Type of test: functional, organism-based. Particulars: dose 10-20 mg/kg/day, time 15.0 day. In short, it runs like this:
(§3)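 HepG2 cells (5×10^6) injected subcutaneously into flanks of 4-week-old male Balb/c nude mice. At about 100 mm³, 15 mice were randomized to vehicle, 10 or 20 mg/kg i.p. once daily for 15 days. Tumors were then excised for immunostaining of paraffin sections (5 μm) or for western blot.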

The target of test [11] is T1, Nuclear receptor subfamily 4immunitygroup A member 1. Description: Binding affinity to Nur77 ligand binding domain (unknown origin) assessed as fast association/dissociation kinetics by surface plasmon resonance analysis. Particulars: filed as modulator. Put shortly: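 SPR with Nur77-LBD, analyte injected at a series of concentrations; KD (equilibrium dissociation constant) and association/dissociation kinetics derived from the sensorgrams.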
For orientation: Surface plasmon resonance follows binding to a sensor surface in real time, without labels.

The target is the same in test [12]. Description: Modulation of Nur77 in human HepG2 cells assessed as induction of Nur77 translocation into cytoplasm from nucleus by measuring decrease in protein expression in nucleus at 2 uM by western blot analysis. The following applies: filed as modulator, time 1-8 hrs, TDE = time-dependent effect. Type of test: subcellular. In short, it runs like this:
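HepG2 given 2.0 µM for set times; cells swollen 10 min on ice in HEPES/NaCl/EDTA/CaCl2/MgCl2 buffer, 0.1% NP40 added, spun 15000 rpm 3 min at 4 °C giving cytoplasmic supernatant; pellet extracted in RIPA. Fractions blotted for Nur77, with PARP (nuclear) and tubulin (cytoplasmic) as loading controls.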

In test [13] the test system is HepG2. Put plainly: Induction of apoptosis in human HepG2 cells transfected with shNur77 assessed as increase in cleaved PARP level at 2 uM incubated for 12 hrs by Western blot analysis. Type of test: functional, cell-based. In short, it runs like this:
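HepG2 carrying scrambled or Nur77 shRNA exposed to 2.0 µM for 12 h. RIPA lysates with protease/phosphatase inhibitors, 40-80 µg protein by BCA resolved on SDS-PAGE, moved to nitrocellulose, milk-blocked, probed overnight for PARP cleavage and Nur77 with HRP secondaries, chemiluminescent detection.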

Test [14] deals with T1, Nuclear receptor subfamily 4immunitygroup A member 1. Put plainly: Modulation of Nur77 in human HepG2 cells assessed as induction of nuclear […] pretreated with nuclear export inhibitor, LMB followed by incubation with compound for 12 hrs by fluorescence microscopic analysis. Type of test: cell-based.
Test [15] has as its system HepG2. Description: Upregulation of Nur77 expression in human HepG2 cells pretreated with nuclear export inhibitor, LMB followed by incubation with compound for 12 hrs by western blot analysis. Type of test: functional, cell-based.
In test [16] the test system is HepG2. Put plainly: Antitumor activity against human HepG2 cells xenografted in BALB/c mouse assessed as reduction in PCNA expression in tumor tissue at 10 to 20 mg/kg/day, ip for 15 days by immunocytochemistry staining. It counts as functional, organism-based. The following applies: dose 10-20 mg/kg/day, time 15.0 day. In short, it runs like this: as §3

Structures are written as SMILES. Activity calls are given as the source filed them. No cut-off for these calls is given here.

A word on the IC50: it is the midpoint of a concentration-inhibition curve.

T1 sequence (P22736 whole entry): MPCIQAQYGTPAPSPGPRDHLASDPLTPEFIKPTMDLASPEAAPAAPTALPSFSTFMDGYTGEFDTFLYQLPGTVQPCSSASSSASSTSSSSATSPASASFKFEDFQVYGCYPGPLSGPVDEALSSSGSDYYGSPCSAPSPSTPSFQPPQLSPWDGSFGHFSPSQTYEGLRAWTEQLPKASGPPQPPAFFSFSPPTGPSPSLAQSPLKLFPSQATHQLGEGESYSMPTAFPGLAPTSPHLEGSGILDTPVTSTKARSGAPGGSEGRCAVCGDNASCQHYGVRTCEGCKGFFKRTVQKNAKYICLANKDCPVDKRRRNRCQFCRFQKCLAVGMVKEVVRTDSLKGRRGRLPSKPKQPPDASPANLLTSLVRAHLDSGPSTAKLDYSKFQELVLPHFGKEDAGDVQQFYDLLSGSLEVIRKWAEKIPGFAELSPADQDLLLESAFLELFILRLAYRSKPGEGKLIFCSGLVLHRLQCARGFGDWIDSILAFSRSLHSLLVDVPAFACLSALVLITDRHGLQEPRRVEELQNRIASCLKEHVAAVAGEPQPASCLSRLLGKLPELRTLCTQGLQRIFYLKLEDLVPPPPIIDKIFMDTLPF

For `COc1cccc2c(Nc3ccc4[nH]c(C(=O)N/N=C/c5ccc(SC)cc5)cc4c3)cc(C)nc12`, the IC50 in [1] amounted to 0.89 µM. Further, the Activity entry in test [2] is “Dose-dependent effect”; in [7], “Dose-dependent effect”; in test [8] it was “Dose-dependent effect”; in test [9], “Dose-dependent effect”; in [12], “Tde”. Besides, the result in [3], in [4], in [5], in test [6], in test [10] and in test [11] was Active. Besides, the result in [15] and in test [16] was Active. The outcome in [13] and in test [14] was inactive.
